mIAP activ: mouse IAP activation. muIAP, CDP-Star luminescence, 30 min; stronger effect = higher value; 1 = vehicle-only enzyme signal, 0 = enzyme-free wells. AID 2805. hit rate 0.24% among 330,000. activation factor at 10 µM;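 active means activation factor of at least 2 at 20 µM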
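Assay system: mouse IAP enzyme / Compound: DMSO-dissolved test compounds / Timing: 30 min, room temperature / Measured by: luminescence from enzymatic CDP-Star hydrolysis / Control set: DMSO-only wells, enzyme-free buffer wells as negative control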
hIAP act: increases human intestinal alkaline phosphatase activity; P09923; purified human IAP, CDP-Star luminescence, 30 min; stronger effect = higher value; 1 = vehicle-only enzyme, 0 = enzyme-free background; activation factor at 10 µM; hit rate 0.16% among 330,000; AID 2524;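 active means activation factor of the enzyme at least 2-fold when tested at 20 µM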
Target sequence (P09923 whole entry, looked up): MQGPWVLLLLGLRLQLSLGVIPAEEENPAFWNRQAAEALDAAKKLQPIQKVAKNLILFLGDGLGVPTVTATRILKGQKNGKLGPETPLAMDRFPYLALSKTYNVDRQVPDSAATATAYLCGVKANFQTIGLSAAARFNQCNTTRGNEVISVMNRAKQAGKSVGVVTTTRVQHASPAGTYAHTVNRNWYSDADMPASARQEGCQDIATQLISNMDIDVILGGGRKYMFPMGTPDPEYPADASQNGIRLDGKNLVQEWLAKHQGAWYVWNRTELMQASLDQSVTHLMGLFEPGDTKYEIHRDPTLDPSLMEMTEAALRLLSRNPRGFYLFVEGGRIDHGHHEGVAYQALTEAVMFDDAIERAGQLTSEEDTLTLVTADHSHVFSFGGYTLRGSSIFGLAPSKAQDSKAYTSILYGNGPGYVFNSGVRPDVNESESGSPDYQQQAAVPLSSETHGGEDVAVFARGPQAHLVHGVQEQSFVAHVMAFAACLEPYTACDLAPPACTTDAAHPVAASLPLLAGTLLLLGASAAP
hIAP block: blocks human intestinal alkaline phosphatase | P09923 | inhibition, % at 10 µM | purified IAP, CDP-Star luminescence, 30 min | hit rate 0.12% among 330,000;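 active means inhibition reaching a set limit with compound at 10 µM in the primary screen, cut at about 35% in these data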;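 further: plate controls were DMSO wells with enzyme for no effect and no-enzyme buffer wells for full effect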
mIAP block: blocks mouse intestinal alkaline phosphatase; hit rate 0.2% among 330,000; purified mouse IAP, CDP-Star luminescence, 30 min; inhibition, % at 10 µM;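 active means inhibition of at least 40% at 10 µM in the primary screen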;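 further: plate controls were DMSO with enzyme for no effect and no enzyme wells for full effect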
bIAP inh: intestinal alkaline phosphatase (bovine) inhibition; purified bovine IAP, CDP-star luminescence, 30 min; inhibition, % at 20 µM; 190,000 tested, under 10 active; AID 1019;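 active means over 50% inhibition of intestinal alkaline phosphatase at 20 µM in the single-dose screen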
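System: Purified bovine intestinal alkaline phosphatase (IAP) enzyme | Input: IAP diluted 1/65,000,000 in the well | Also added: CDP-star chemiluminescent phosphatase substrate, 30 µM final | Dosing: 20 µM single dose | Times: Enzyme reaction for 30 min at room temperature | Detection: Luminescence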
bIAP act: increases bovine intestinal alkaline phosphatase activity; activation factor at 20 µM; purified bovine IAP, CDP-star luminescence, 30 min; stronger effect = higher value; fold of DMSO-control signal, blank-subtracted; hit rate 0.17% among 200,000;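 active means activation factor of 2 or more at 20 µM, a signal rise over negative controls twice the positive control's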
hIAP act conf: human IAP activation confirmation; shares compounds with hIAP act; purified IAP, CDP-Star luminescence, 30 min; stronger effect = lower value; activation (%Activity, negative = activation), % at 8.3 µM; hit rate 10% among 880; AID 434926;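 active means at least twofold enzyme activation in any of six single-dose repeats, which the averaged readout prints as negative percent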
* hit, by the source's call; . = no result given; ! = not confirmed by another sample. Only some compounds are listed: those with a hit (about 0.79% of all), similar ones and a draw of the others.

SMILES	mIAP activ	hIAP act	hIAP block	mIAP block	bIAP inh	bIAP act	hIAP act conf
COc1ccc(C2CCCN2CC(O)COc2ccccc2C(C)C)cc1 (stereo unspecified)	0.929	0.92	8.0	7.1	.	.	.
CC(=O)Nc1ccc(S(=O)(=O)NCC(=O)NNC(=O)c2csc(N3CCOCC3)n2)cc1	0.766	2.13*	-112.7	23.4	.	.	-38.7
COc1cc(/C=C2/C(=O)N(c3ccc(Br)cc3)N=C2C)cc([N+](=O)[O-])c1O	0.921	0.617	38.3*	7.9	.	.	-42.4
COc1ccc(N2CCN(C(=O)c3ccc4c(=O)n(CCc5ccc(OC)c(OC)c5)c(=O)[nH]c4c3)CC2)cc1	0.961	0.945	5.5	3.9	-4.2	1	.
Cc1cc(NC(=O)c2ccc(N3C(=O)C4C5C=CC(C5)C4C3=O)cc2)no1 (stereo unspecified)	0.915	3.01*	-200.6	8.5	6.1	0.9	-161.4*
Cc1ccc(S(=O)(=O)NCC(=O)NNC(=O)c2ccccc2Cl)cc1C	0.725	2.21*	-121.2	27.5	.	.	-8.6
CC(C)c1ccc(OCC(=O)NNC(=S)NC(=O)C2CC2)cc1	0.866	0.956	4.4	13.4	.	.	.
Cn1c(CNC(=O)CCNC(=O)c2cccc(F)c2)cc(=O)n(C)c1=O	0.934	0.621	37.9*	6.6	.	.	3.1
c1ccc2c3c(cc(N4CCOCC4)c2c1)OC1(N2CCOCC2)CCCCC1O3 (stereo unspecified)	0.898	0.15	85.0*	10.2	-8.5	1.1	-4.6
Cc1ccc(NCc2ccc([N+](=O)[O-])s2)cc1	0.94	0.632	36.8*	6.0	.	.	26.1
Cc1noc(C)c1COc1ccccc1C(=O)N(C)Cc1ccco1	0.986	0.973	2.7	1.4	.	.	.
Cc1ccc(-c2cc(C(=O)N3CCc4ccccc4C3)[nH]n2)cc1C	1.44	2.49*	-148.9	-44.1	.	.	5.9
COc1cc(/C=C2\SC(=S)N(N3CCOCC3)C2=O)ccc1O	0.655	0.556	44.4*	34.5	.	.	-24.0
O=C(COC(=O)CCC(=O)c1ccc(Cl)cc1)NC1CC1	0.979	0.928	7.2	2.1	-11.6	1.1	.
CC1OC(Oc2c(-c3cc(O)c(O)c(O)c3)oc3cc(O)cc(O)c3c2=O)C(O)C(O)C1O (stereo unspecified)	0.863	1.11	-11.2	13.7	.	.	.
CCn1cnc2c1c(=O)n(CC(=O)OC(C)C(N)=O)c(=O)n2Cc1ccccc1 (stereo unspecified)	0.824	1.12	-11.9	17.6	.	.	.
COC1=CC(=Cc2c(N)n3nc(CC(=O)N4CCOCC4)sc3nc2=O)C=C(OC)C1=O	0.854	0.582	41.8*	14.6	.	.	-39.1
Cc1ccc2oc(C(=O)N3CCCCCC3)c(C)c2c1	1.01	0.544	45.6*	-1.1	.	.	2.3
O=C(NCC1CC1)C1(C(F)(F)F)C/C(=C\Cc2ccccc2)CCCO1 (stereo unspecified)	0.909	0.967	3.3	9.1	.	.	.
O=C(COC(=O)c1ccc[n+]([O-])c1)Nc1cc([N+](=O)[O-])ccc1Cl	0.966	1.15	-15.3	3.4	.	.	.
Oc1ccccc1N=N/C(=N/Nc1ccccc1O)c1ccccc1	0.959	0.946	5.4	4.1	.	.	.
CCc1ccc(NC(=S)NC2CC3CCC(C2)N3Cc2ccco2)cc1 (stereo unspecified)	1.32	1.04	-3.7	-32.1	5.4	0.9	.
CCN(C(=O)Cc1c(C(=O)O)[nH]c2ccccc12)c1ccc(OC)cc1	1.18	0.893	10.7	-17.8	-12.2	1.1	.
COc1cc(/C=C2/C(=O)N(c3cccc(Br)c3)N=C2C)cc(OC)c1O	0.765	0.643	35.7*	23.5	.	.	-2.3
NS(=O)(=O)c1ccc(-c2ccc(C=O)o2)cc1	0.731	0.864	13.6	26.9	-4.1	1	.
SMILES	mIAP activ	hIAP act	hIAP block	mIAP block	bIAP inh	bIAP act	hIAP act conf
O=C(NN=C1CCCC1)c1sc2ccccc2c1Cl	1.02	1.18	-17.5	-1.6	36.3	0.6	.
Cc1cc(NC(=O)CSCC(=O)N2CCN(c3ccccc3)CC2)no1	0.963	1.14	-13.6	3.7	.	.	.
Cc1nn(C(=O)CCC(=O)NCc2cccc(F)c2)c2ccccc12	0.976	0.614	38.6*	2.4	.	.	4.5
Cc1cc(-c2nnc(SCC(=O)Nc3ccc(C)c(C)c3)n2N)n[nH]1	1	1.45	-45.1	-0.4	.	.	.
CCOC(=O)N1CCC(NC(=O)c2ccc3c(c2)N(Cc2ccc(C)cc2)CCS3)CC1	1.23	1	-0.4	-23.3	-4.0	1	.
CCN1CCN=C1Nc1ccccc1	0.977	0.975	2.5	2.3	.	.	.
CCn1cc(CN2CCN(C)C(CCO)C2)c2ccccc21 (stereo unspecified)	1.02	2.85*	-184.8	-2.5	.	.	29.1
Cc1ccc(C)c(OCCC(=O)Nc2ccc3c(c2)OCO3)c1	1.02	1.12	-12.1	-2.3	.	.	.
CCCOc1cc(N(CC)CC)ccc1/C=C(/C#N)c1nc2ccc(C)cc2[nH]1	0.681	0.631	36.9*	31.9	48.3	0.5	3.5
COc1ccccc1C(=O)NCC(=O)NNc1ncnc(N)c1[N+](=O)[O-]	0.752	2.59*	-159.2	24.8	-30.4	1.3	-30.7
CCc1nc2ccc(C(=O)N3CCN(c4ccccc4F)CC3)cc2nc1CC	0.95	0.971	2.9	5.0	.	.	.
Cn1ccnc1SCc1ccc(Cl)cc1Cl	1.08	2.19*	-119.0	-8.4	.	.	18.6
COc1ccc(/C=C(\CC(=O)O)c2nc3ccccc3o2)cc1	1.11	1.13	-13.3	-10.7	-11.5	1.1	.
COc1ccc(C=C2C(=O)c3ccccc3C2=O)cc1O	0.766	0.553	44.7*	23.4	.	0.3	56.2
Cc1cc(C)cc(OC(C)C(=O)Nc2ccccc2C(=O)NCc2cccnc2)c1 (stereo unspecified)	1.02	1	-0.2	-1.7	.	.	.
CCOc1cccc(/C=N/NC(=S)Nc2cc(S(=O)(=O)N3CCOCC3)ccc2N2CCOCC2)c1O	1	2.13*	-113.5	-0.2	2.1	1	1.1
O=[N+]([O-])c1ccc(Nc2ccccc2)c2nonc12	0.795	0.615	38.5*	20.5	.	.	-18.0
Cc1ccc(-c2[nH]ncc2C(=O)c2cccc(F)c2)c(O)c1	0.958	2.05*	-104.8	4.2	.	.	5.6
CN1C(=O)/C(=C\c2cc(N=Nc3ccccc3)ccc2O)SC1=S	0.739	0.616	38.3*	26.1	27.0	0.7	2.7
COc1ccc(N2CCN(C(=O)[C@@H](NC(=O)c3ccccc3Cl)C(C)C)CC2)cc1	0.992	1	0.0	0.8	.	.	.
CC(Oc1c(Cl)cccc1Cl)C1=NCCN1 (stereo unspecified)	0.945	0.797	20.3	5.5	.	.	.
CS(=O)(=O)N1CCC(C(=O)Nc2cccc(F)c2)CC1	1.05	1.14	-13.9	-5.4	.	.	.

Source: PubChem BioAssay
